TRPC4 act: activators of mouse TRPC4 channel | HEK293 TRPC4beta/mu-opioid, Fluo4 calcium fluorescence; hits give high values | B-score at 10 µM | 310,000 tested, 0.49% active | AID 2237 | Q9QUQ5;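 active = B-score above 5 SD of library B-scores, and initial fluorescence ratio not above library mean plus 5 SD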;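 note: positive B-score marks a calcium rise read as TRPC4 activation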
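Incubation: 45 min room-temperature Fluo4 loading, 110 s read / System: HEK293 cells stably co-expressing mouse TRPC4beta and mu-opioid receptor / Signal: Fluo4 fluorescence, kinetic / Control set: buffer (low) and maximal DAMGO (high) / Measure: integrated baseline-normalised fluorescence ratio, converted to per-well B score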
TRPC4 potent: allosteric potentiators of mouse TRPC4 channel; HEK293 TRPC4beta/mu-opioid, DAMGO EC20, Fluo-4 Ca2+ flux; hits give high values; B-score at 10 µM; Q9QUQ5; 310,000 tested, 0.42% active;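 active = B-score of calcium response area above 5 SD of library B-scores, with initial fluorescence ratio within 5 SD of library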;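 note: B-score of integrated fluorescence ratio over time as area under calcium response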
TRPC6 act: mouse TRPC6 channel activation. HEK293-TRPC6 membrane potential dye fluorescence; hits give high values. B-score at 10 µM. 310,000 tested, 0.13% active. Q61143;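 active = B-score of the integrated fluorescence ratio above library mean plus 3 SD, and starting fluorescence ratio within library mean plus 5 SD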;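 note: higher score means more depolarization so channel activation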
TRPC6 inhibitor: blocks the mouse TRPC6 cation channel; Q61143; HEK293-TRPC6, membrane potential dye, ACh-evoked depolarization; hits give low values; AID 2553; 310,000 tested, 1.1% active; B-score at 10 µM;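 active = B-score under library mean minus 3 SD, initial fluorescence not abnormally high, positive integrated signal ratio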;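 note: B-score derived from integrated fluorescence ratio over the kinetic read; more negative B-score means stronger inhibition of depolarization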
TRPC4 block: blocks the mouse TRPC4 cation channel. Q9QUQ5. HEK293 TRPC4beta/mu-opioid, DAMGO-evoked Fluo4 calcium flux; hits give low values. B-score at 10 µM. 300,000 tested, 0.39% active. AID 2247;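 active = B-score over 3 SD under the library average, no early fluorescence shift, positive overall ratio signal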
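Test system – stable TRPC4beta/mu-opioid receptor HEK293 cells · Probe or stimulus – DAMGO, a submaximal dose followed by a maximal one · Dosing – one concentration per compound · Signal – Fluo4 calcium fluorescence by kinetic imaging, 5 s 1 Hz baseline · Evaluation – per-well B score of integrated baseline-normalized Fluo4 ratio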
HEK293 TRPC6 ctr: parental HEK293 nonspecific activity of TRPC6 modulators; shares compounds with TRPC6 inhibitor; membrane potential dye fluorescence; membrane potential signal change, % at 10 µM; 2,400 tested, 51% active;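 active = membrane potential signal moves up or down beyond 5 SD from buffer-only wells, on both duplicate plates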
HEK293 MPD ctr 2: second check of TRPC6 modulator effects in parental HEK293 cells; shares compounds with TRPC6 inhibitor; membrane potential dye fluorescence; after compound, maximal acetylcholine stimulation; inhibition, % at 10 µM; 2,400 tested, 14% active;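 active = membrane potential signal drops by more than 5 SD from the mean control signal, in both duplicate plates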;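 note: plate controls were acetylcholine ECmax control wells for no effect and buffer only wells for full effect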
TRPC4 ctr mod: tests whether TRPC6 modulators also affect mouse TRPC4; HEK293 TRPC4/mu-opioid, membrane potential fluorescence; shares compounds with TRPC6 inhibitor; percent change from control (negative = decrease, positive = increase), % at 10 µM; 2,400 tested, 69% active;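 active = membrane potential signal moved up or down beyond 5 SD of buffer control wells, in both duplicate plates, actives on both sides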;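 note: plate controls were assay buffer wells for no effect and DAMGO maximal-effect wells for full effect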
TRPC4/MOR inh 2: second selectivity test of TRPC6 modulators against mouse TRPC4. AID 488928. HEK293 TRPC4/mu-opioid, membrane potential dye fluorescence; stimulated with maximal-effect DAMGO. shares compounds with TRPC6 inhibitor. inhibition, % at 10 µM. 2,400 tested, 55% active;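 active = drop in membrane potential signal beyond 5 SD of the control wells in both duplicate plates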;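 note: TRPC4 counter screen for TRPC6 hits run under conditions tuned for TRPC6 not TRPC4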
TRPC6 block conf: mouse TRPC6 inhibitor confirmation | 3,300 tested, 43% active | AID 488960 | HEK293-TRPC6, membrane potential dye, ACh-evoked depolarization | inhibition, % at 10 µM | shares compounds with TRPC6 inhibitor;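 active = fluorescence ratio falls more than 5 SD below the full-stimulation control mean, in both duplicate runs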;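 note: integrated fluorescence ratio of peak minus minimum over baseline after agonist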
TRPC6 act conf: confirmation of mouse TRPC6 activators | shares compounds with TRPC6 inhibitor | HEK293-TRPC6 membrane potential dye fluorescence, FDSS | 2,800 tested, 11% active | activation, % at 10 µM;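 active = ratio signal rise beyond 5 SD above unstimulated control wells' mean, seen in both duplicate runs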;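 note: plate controls were buffer EC0 wells for no effect and acetylcholine ECmax response for full effect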
An asterisk follows results filed as active; i = inactive; nt = not tested or not shown. Rows were chosen to be rich in hits. Some 2.3% of all compounds tested hit in one or more screens of this group.

SMILES	TRPC4 act	TRPC4 potent	TRPC6 act	TRPC6 inhibitor	TRPC4 block	HEK293 TRPC6 ctr	HEK293 MPD ctr 2	TRPC4 ctr mod	TRPC4/MOR inh 2	TRPC6 block conf	TRPC6 act conf
COc1ccc2c(c1)c(C(=O)CN1CCc3ccccc3C1)c(C)n2C	i	i	i	-6.45*	i	-88.5%*	i	-16.5%*	59.0%*	43.5%*	i
COc1ccc(CCNCC(O)COc2cccc(Br)c2)cc1 (stereo not given)	i	i	i	-5.46*	i	186.0%*	i	29.5%*	49.5%*	i	nt
O=C(Nc1cccc(S(=O)(=O)C(F)F)c1)c1ccc(Cl)c(S(=O)(=O)N2CCOCC2)c1	i	i	i	-6.08*	i	i	i	i	i	i	i
O=C(CN1C(=O)C2C3CCC(C3)C2C1=O)OCC(=O)c1ccccc1 (stereo not given)	i	i	i	i	i	nt	nt	nt	nt	nt	nt
CCn1c(/C=C/Nc2ccccc2)[n+](CC)c2ccc(Cl)cc21	i	i	i	-5.24*	i	-186.5%*	i	-34.5%*	56.0%*	50.5%*	i
CCOC(=O)c1cnc2c(C)c(C)ccc2c1NCCN1CCOCC1	i	i	i	-5.8*	i	86.0%*	77.0%*	27.5%*	33.0%*	i	i
COc1ccc(NC2CCCN(C(=O)c3ccc4[nH]c(C)c(C)c4c3)C2)cc1 (stereo not given)	i	i	i	i	i	nt	nt	nt	nt	nt	nt
CCCC[n+]1c2ccccc2cc2ccccc21	i	i	i	-6.28*	-5*	-169.5%*	i	-100.5%*	73.5%*	55.5%*	i
Cc1ccc(NC(=O)CNC(=O)c2ccco2)cc1	i	i	i	i	i	nt	nt	nt	nt	nt	nt

Assay outcomes deposited in PubChem BioAssay by Johns Hopkins Ion Channel Center.
